ChEMBL document CHEMBL1157792, “Pachycladins A-E, prostate cancer invasion and migration inhibitory Eunicellin-based diterpenoids from the red sea soft coral Cladiella pachyclados” (J Nat Prod, 2010)
The source made the active and inactive calls. The rule behind the calls is not given here.

Assays:
Assay type in all cases: functional, cell-based
[1] = system: PC-3; experiment: Antimigratory activity against human PC3 cells at 50 uM by wound-healing assay
Summary of the method: (§1)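 Confluent PC-3 monolayers (>90%) in RPMI with 10% FBS, scratched with a pipet tip, washed with PBS, then given compound in DMSO, in triplicate, with DMSO vehicle control. Incubated 24 h serum-starved at 37 °C, fixed and stained with Diff Quick. Migrated cells counted in three or more random 400× fields; mean (SEM) per field.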

[2] = system: PC-3; experiment: Antiinvasive activity against human PC3 cells at 10 uM by cultrex cell invasion assay
Summary of the method: (§2)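 PC-3 cells (50 000 per well) in serum-free RPMI seeded into the top chamber of wells coated with basement membrane extract (4 h, 37 °C), with compound in the top chamber. Lower chamber: RPMI with 10% FBS, fibronectin and N-formyl-met-leu-phe (10 nM) as chemoattractants. After 24 h at 37 °C, invaded cells stained with calcein-AM for 1 h; fluorescence read at ex 485/em 520 nm.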

[3] = system: PC-3; experiment: Antimigratory activity against human PC3 cells at 10 uM by wound-healing assay; summary of the method: as §1
[4] = system: PC-3; experiment: Antiinvasive activity against human PC3 cells at 50 uM by cultrex cell invasion assay; summary of the method: as §2
[5] = system: PC-3; experiment: Antiproliferative activity against human PC3 cells at 50 uM after 96 hrs by MTT assay
Summary of the method: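 PC-3 cells (8 × 10^3 per well) allowed to attach for 24 h, then given serum-free RPMI with compound at 50, 20, 10 or 5 µM for 96 h at 37 °C, 5% CO2. MTT added for 4 h, formazan solubilized, absorbance read at 550 nm. Cell number taken from a hemocytometer-based standard curve; IC50 obtained by nonlinear regression of log concentration against cells/well.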

[6] = system: PC-3; experiment: Antimigratory activity against human PC3 cells at 200 uM by wound-healing assay; summary of the method: as §1

Row | Compound | Activity [1] | also measured
1 | C=C1CC[C@H](C(C)C)[C@@H]2[C@H]1[C@H]1CC(=C)[C@@H](O)CC[C@@](C)(OC(C)=O)[C@@H]2O1 | Active | 
2 | C=C1CC[C@H](C(C)C)[C@@H]2[C@H]1[C@@H]1CC(=C)[C@@H](O)CC[C@](C)(O)[C@H]2O1 | Active | 
3 | C=C1CC[C@H](C(C)C)[C@@H]2[C@H]1[C@H]1C/C(C)=C\CC[C@@](C)(O)[C@@H]2O1 | Active | 
4 | C=C1C[C@H]2O[C@H]([C@@H]3[C@@H](C(C)C)[C@H](O)C[C@@](C)(OC(C)=O)[C@@H]32)[C@](C)(OC(C)=O)CC[C@@H]1O | Active | 
5 | C=C1CC[C@H](C(C)C)[C@@H]2[C@H]1[C@H]1CC(=C)[C@@H](OC(C)=O)CC[C@@](C)(O)[C@@H]2O1 | Active | 
6 | C=C1CC[C@H](C(C)C)[C@@H]2[C@H]1[C@H]1CC(=C)[C@@H](OC(C)=O)CC[C@@](C)(OC(C)=O)[C@@H]2O1 | Active | 
7 | CC(=O)O[C@]1(C)CC[C@H](C(C)C)[C@@H]2[C@H]1[C@H]1C[C@](C)(O)[C@@H](O)CC[C@@](C)(OC(C)=O)[C@@H]2O1 |  | Activity [2]: Active; Activity_index [3]: Active
8 | CC(=O)O[C@]1(C)CC[C@H](C(C)C)[C@@H]2[C@H]1[C@H]1C[C@]3(C)CCC[C@@](C)(O3)[C@@H]2O1 | Active | Activity [4]: Active
9 | C=C1C[C@H]2O[C@H]([C@@H]3[C@@H](C(C)C)[C@H](O)C[C@@](C)(OC(=O)CCC)[C@@H]32)[C@](C)(OC(C)=O)CC[C@@H]1O | Active | 
10 | C=C1CC[C@H](C(C)C)[C@@H]2[C@H]1[C@H]1C[C@](C)(O)[C@@H](O)CC[C@@](C)(O)[C@@H]2O1 | Active | Activity [4]: Active
11 | C=C1CC[C@H](C(C)C)[C@@H]2[C@H]1[C@H]1CC(=C)[C@]3(O)CC[C@@](C)(O3)[C@@H]2O1 | Active | 
12 | CCCC(=O)O[C@]1(C)CC[C@H](C(C)C)[C@@H]2[C@H]1[C@H]1C[C@](C)(O)[C@@H](O)CC[C@@](C)(OC(C)=O)[C@@H]2O1 | Active | Activity [5]: inactive; Activity [4]: Active
13 | C=C1CC[C@H](C(C)C)[C@@H]2[C@H]1[C@H]1C[C@](C)(O)[C@@H](OC)CC[C@@](C)(O)[C@@H]2O1 | Active | Activity [4]: Active
14 | C=C1CC[C@H](C(C)C)[C@@H]2[C@H]1[C@H]1C[C@](C)(O)[C@@H](O)CC[C@@](C)(OC(C)=O)[C@@H]2O1 | Active | 
15 | C=C1C[C@H]2O[C@H]([C@H]3[C@@H]2[C@](C)(OC(C)=O)CC[C@@H]3C(C)C)[C@@]2(C)CC[C@]1(O)O2 | Active | 
16 | O=C1NC(=O)/C(=C/c2ccc(O)cc2)N1 |  | Activity [6]: Active
